Laboratory results published in ChEMBL document CHEMBL5550111, “Design, synthesis and biological evaluation of aryloxy thiophosphoramidate triesters of anticancer nucleoside analogues” (Bioorg Med Chem, 2024).

Legend:
[1] = test system: OVCAR-3; assay: Cytotoxicity against human OVCAR-3 cells assessed as inhibition of cell viability incubated for 72 hrs by MTS assay; assay type: functional, cell-based; conditions: OVCAR-3, 72 h
Summary of the method: (§1)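 Cells seeded at 0.5 to 100 × 10^3 per well the day before treatment, then exposed for 72 h to 9 serial concentrations (3.16-fold dilutions, top 198 μM), in duplicate. MTS added for a final 4 h at 37 °C and absorbance read. IC50 is the concentration giving 50% loss of viability. MI% is the maximum inhibition over the tested range.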

[2] = test system: HepG2; assay: Cytotoxicity against human HepG2 cells assessed as inhibition of cell viability incubated for 72 hrs by MTS assay; assay type: functional, cell-based; conditions: HepG2, 72 h; summary of the method: as §1
[3] = Cytotoxicity against human T24/83 cells assessed as inhibition of cell viability incubated for 72 hrs by MTS assay; assay type: functional, cell-based; conditions: T24/83, 72 h; summary of the method: as §1
[4] = test system: RT112/84; assay: Cytotoxicity against human RT112/84 cells assessed as inhibition of cell viability incubated for 72 hrs by MTS assay; assay type: functional, cell-based; conditions: RT112/84, 72 h; summary of the method: as §1
[5] = test system: SK-MES-1; assay: Cytotoxicity against human SK-MES-1 cells assessed as inhibition of cell viability incubated for 72 hrs by MTS assay; assay type: functional, cell-based; conditions: SK-MES-1, 72 h; summary of the method: as §1
[6] = test system: RT112/84; assay: Cytotoxicity against human RT112/84 cells assessed as maximum inhibition of cell viability upto 198 uM incubated for 72 hrs by MTS assay relative to control; assay type: functional; conditions: up to 198 µM
Summary of the method: (§2)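 Cells seeded at 0.5 to 100 × 10^3 per well the day before drug addition, then exposed to compound for 72 h. MTS added afterwards, with a further 4 h at 37 °C, and absorbance read. Tested in duplicate at 9 serial 3.16-fold dilutions, top concentration 198 μM. MI% is the maximum inhibition of viability across the tested range.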

[7] = test system: A2780; assay: Cytotoxicity against human A2780 cells assessed as maximum inhibition of cell viability upto 198 uM incubated for 72 hrs by MTS assay relative to control; assay type: functional; conditions: up to 198 µM; summary of the method: as §2
[8] = test system: BXPC-3; assay: Cytotoxicity against human BXPC-3 cells assessed as maximum inhibition of cell viability upto 198 uM incubated for 72 hrs by MTS assay relative to control; assay type: functional; conditions: up to 198 µM; summary of the method: as §2
[9] = test system: PC-3; assay: Cytotoxicity against human PC-3 cells assessed as inhibition of cell viability incubated for 72 hrs by MTS assay; assay type: functional, cell-based; conditions: PC-3, 72 h; summary of the method: as §1
[10] = test system: SK-MES-1; assay: Cytotoxicity against human SK-MES-1 cells assessed as maximum inhibition of cell viability upto 198 uM incubated for 72 hrs by MTS assay relative to control; assay type: functional; conditions: up to 198 µM; summary of the method: as §2
[11] = test system: MIA PaCa-2; assay: Cytotoxicity against human MIA PaCa-2 cells assessed as maximum inhibition of cell viability upto 198 uM incubated for 72 hrs by MTS assay relative to control; assay type: functional; conditions: up to 198 µM; summary of the method: as §2
[12] = test system: OVCAR-3; assay: Cytotoxicity against human OVCAR-3 cells assessed as maximum inhibition of cell viability upto 198 uM incubated for 72 hrs by MTS assay relative to control; assay type: functional; conditions: up to 198 µM; summary of the method: as §2
[13] = test system: MDA-MB-231; assay: Cytotoxicity against human MDA-MB-231 cells assessed as maximum inhibition of cell viability upto 198 uM incubated for 72 hrs by MTS assay relative to control; assay type: functional; conditions: up to 198 µM; summary of the method: as §2
[14] = Prodrug activation assessed as carboxypeptidase Y (unknown origin) mediated intermediate (2S)-2-[[[(2R,3R,5R)-5-(4-amino-2-oxo-pyrimidin-1-yl)-4,4-difluoro-3-hydroxy-tetrahydrofuran-2-yl]methoxy-phenoxy-phosphinothioyl]amino]propanoic acid formation at 5 mg measured after 5 hrs by 31P-NMR assay; parameters: species or system Homo sapiens
Summary of the method: (§3)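 Thiophosphoramidate (5 mg, about 0.008 mmol) dissolved in 150 µL acetone-d6, with 300 µL TRIZMA buffer pH 7.6 added. Enzymatic conversion followed by 31P-NMR.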

[15] = test system: COLO 205; assay: Cytotoxicity against human COLO 205 cells assessed as inhibition of cell viability incubated for 72 hrs by MTS assay; assay type: functional, cell-based; conditions: COLO 205, 72 h; summary of the method: as §1
[16] = test system: MDA-MB-231; assay: Cytotoxicity against human MDA-MB-231 cells assessed as inhibition of cell viability incubated for 72 hrs by MTS assay; assay type: functional, cell-based; conditions: MDA-MB-231, 72 h; summary of the method: as §1
[17] = test system: PANC-1; assay: Cytotoxicity against human PANC-1 cells assessed as maximum inhibition of cell viability upto 198 uM incubated for 72 hrs by MTS assay relative to control; assay type: functional; conditions: up to 198 µM; summary of the method: as §2
[18] = test system: HT-29; assay: Cytotoxicity against human HT-29 cells assessed as inhibition of cell viability incubated for 72 hrs by MTS assay; assay type: functional, cell-based; conditions: HT-29, 72 h; summary of the method: as §1
[19] = test system: HT-29; assay: Cytotoxicity against human HT-29 cells assessed as maximum inhibition of cell viability upto 198 uM incubated for 72 hrs by MTS assay relative to control; assay type: functional; conditions: up to 198 µM; summary of the method: as §2
[20] = test system: MIA PaCa-2; assay: Cytotoxicity against human MIA PaCa-2 cells assessed as inhibition of cell viability incubated for 72 hrs by MTS assay; assay type: functional, cell-based; conditions: MIA PaCa-2, 72 h; summary of the method: as §1
[21] = Prodrug activation assessed as carboxypeptidase Y (unknown origin) mediated (2S)-2-[[[(2R,3R,5R)-5-(4-amino-2-oxo-pyrimidin-1-yl)-4,4-difluoro-3-hydroxy-tetrahydrofuran-2-yl]methoxy-hydroxy-phosphoryl]amino]propanoic acid formation from intermediate (2S)-2-[[[(2R,3R,5R)-5-(4-amino-2-oxo-pyrimidin-1-yl)-4,4-difluoro-3-hydroxy-tetrahydrofuran-2-yl]methoxy-phenoxy-phosphinothioyl]amino]propanoic acid at 5 mg measured for 48 hrs by 31P-NMR assay; summary of the method: as §3
[22] = test system: PC-3; assay: Cytotoxicity against human PC-3 cells assessed as maximum inhibition of cell viability upto 198 uM incubated for 72 hrs by MTS assay relative to control; assay type: functional; conditions: up to 198 µM; summary of the method: as §2
[23] = test system: A2780; assay: Cytotoxicity against human A2780 cells assessed as inhibition of cell viability incubated for 72 hrs by MTS assay; assay type: functional, cell-based; conditions: A2780, 72 h; summary of the method: as §1
[24] = test system: PANC-1; assay: Cytotoxicity against human PANC-1 cells assessed as inhibition of cell viability incubated for 72 hrs by MTS assay; assay type: functional, cell-based; conditions: PANC-1, 72 h; summary of the method: as §1
[25] = test system: HepG2; assay: Cytotoxicity against human HepG2 cells assessed as maximum inhibition of cell viability upto 198 uM incubated for 72 hrs by MTS assay relative to control; assay type: functional; conditions: up to 198 µM; summary of the method: as §2
[26] = test system: COLO 205; assay: Cytotoxicity against human COLO 205 cells assessed as maximum inhibition of cell viability upto 198 uM incubated for 72 hrs by MTS assay relative to control; assay type: functional; conditions: up to 198 µM; summary of the method: as §2
[27] = test system: BXPC-3; assay: Cytotoxicity against human BXPC-3 cells assessed as inhibition of cell viability incubated for 72 hrs by MTS assay; assay type: functional, cell-based; conditions: BXPC-3, 72 h; summary of the method: as §1

Q: For C[C@H](NP(=S)(OC[C@H]1O[C@@H](n2ccc(N)nc2=O)C(F)(F)[C@@H]1O)Oc1ccccc1)C(=O)OCc1ccccc1 (some centres not stated), which IC50 [1] is on record?
A: 97.4 µM

Q: What about the IC50 [2] of the same compound?
A: 27.1 µM

Q: And the IC50 [3]?
A: 0.32 µM

Q: What about the IC50 [4] of the same compound?
A: 0.92 µM

Q: What about the IC50 [5] of the same compound?
A: 0.92 µM

Q: And the Imax [6]?
A: 94%

Q: What about the Imax [7] of the same compound?
A: 100%

Q: What about the Imax [8] of the same compound?
A: 95%

Q: What about the IC50 [9] of the same compound?
A: 43.9 µM

Q: And the Imax [10]?
A: 94%

Q: What about the Imax [11] of the same compound?
A: 99%

Q: What about the Imax [12] of the same compound?
A: 46%

Q: What about the Imax [13] of the same compound?
A: 91%

Q: And the Drug metabolism [14]?
A: Metabolite_Detected

Q: What about the IC50 [15] of the same compound?
A: 22.3 µM

Q: And the IC50 [16]?
A: 11.6 µM

Q: What about the Imax [17] of the same compound?
A: 99%

Q: What about the IC50 [18] of the same compound?
A: 11.5 µM

Q: And the Imax [19]?
A: 99%

Q: What about the IC50 [20] of the same compound?
A: 3.83 µM

Q: And the Drug metabolism [21]?
A: Metabolite_Detected

Q: And the Imax [22]?
A: 96%

Q: What about the IC50 [23] of the same compound?
A: 3.58 µM

Q: What about the IC50 [24] of the same compound?
A: 76.4 µM

Q: And the Imax [25]?
A: 98%

Q: What about the Imax [26] of the same compound?
A: 97%

Q: What about the IC50 [27] of the same compound?
A: 8.16 µM
